Measurements from ChEMBL document CHEMBL4359823, “Switching on the activity of 1,5-diaryl-pyrrole derivatives against drug-resistant ESKAPE bacteria: Structure-activity relationships and mode of action studies” (Eur J Med Chem, 2019).
Values after ≈ are worked out from the molar mass of the structure shown. Active and inactive are the calls of the source. No cut-off for these calls is given here.

What was measured:
Escherichia coli [1] = experiment: Antibacterial activity against Escherichia coli NCTC12923 measured after overnight incubation by microbroth dilution method; assay type: functional
Summary of the method: (§1)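 Microbroth dilution MIC. Compound DMSO stocks were diluted in water as a 2-fold series. Overnight TSB cultures were back-diluted to OD 0.01 and mixed 1:1 with compound. Plates were incubated overnight at 37 °C. MIC was the lowest concentration without visible growth (<0.1 OD600), run in duplicate.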

Staphylococcus aureus [2] = experiment: Antibacterial activity against methicillin resistant Staphylococcus aureus NCTC13616 measured after overnight incubation by microbroth dilution method; assay type: functional
Summary of the method: (§2)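 Microbroth dilution: DMSO stocks diluted in water, 2-fold series. Overnight TSB cultures back-diluted to OD 0.01 and mixed 1:1 with compound. Incubated overnight at 37 °C; MIC taken as lowest concentration without visible growth (<0.1 OD600). Run in duplicate; matching DMSO levels checked for effect on growth.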

Acinetobacter baumannii [3] = experiment: Antibacterial activity against Acinetobacter baumannii ATCC 17978 measured after overnight incubation by microbroth dilution method; assay type: functional; summary of the method: as §1
Klebsiella pneumoniae [4] = experiment: Antibacterial activity against Klebsiella pneumoniae M6 measured after overnight incubation in presence of polymyxin B nonapeptide by microbroth dilution method; assay type: functional
Acinetobacter baumannii [5] = experiment: Antibacterial activity against Acinetobacter baumannii AYE measured after overnight incubation in presence of polymyxin B nonapeptide by microbroth dilution method; assay type: functional
Staphylococcus aureus [6] = experiment: Antibacterial activity against methicillin sensitive Staphylococcus aureus NCTC 6571 measured after overnight incubation by microbroth dilution method; assay type: functional; summary of the method: as §2
Enterococcus faecalis [7] = experiment: Antibacterial activity against vancomycin resistant Enterococcus faecalis NCTC12201 measured after overnight incubation by microbroth dilution method; assay type: functional; summary of the method: as §2
Klebsiella pneumoniae [8] = experiment: Antibacterial activity against Klebsiella pneumoniae M6 measured after overnight incubation by microbroth dilution method; assay type: functional; summary of the method: as §1
Escherichia coli [9] = experiment: Antibacterial activity against Escherichia coli NCTC12923 measured after overnight incubation in presence of polymyxin B nonapeptide by microbroth dilution method; assay type: functional
Pseudomonas aeruginosa [10] = experiment: Antibacterial activity against Pseudomonas aeruginosa PAO1 measured after overnight incubation in presence of polymyxin B nonapeptide by microbroth dilution method; assay type: functional
Klebsiella pneumoniae [11] = experiment: Antibacterial activity against Klebsiella pneumoniae NCTC13368 measured after overnight incubation by microbroth dilution method; assay type: functional; summary of the method: as §1
Pseudomonas aeruginosa [12] = experiment: Antibacterial activity against Pseudomonas aeruginosa NCTC13437 measured after overnight incubation in presence of polymyxin B nonapeptide by microbroth dilution method; assay type: functional
Klebsiella pneumoniae [13] = experiment: Antibacterial activity against Klebsiella pneumoniae NCTC13368 measured after overnight incubation in presence of polymyxin B nonapeptide by microbroth dilution method; assay type: functional
Acinetobacter baumannii [14] = experiment: Antibacterial activity against Acinetobacter baumannii AYE measured after overnight incubation by microbroth dilution method; assay type: functional; summary of the method: as §1
Pseudomonas aeruginosa [15] = experiment: Antibacterial activity against Pseudomonas aeruginosa PAO1 measured after overnight incubation by microbroth dilution method; assay type: functional; summary of the method: as §1
Staphylococcus aureus [16] = experiment: Antibacterial activity against methicillin resistant Staphylococcus aureus NCTC13277 measured after overnight incubation by microbroth dilution method; assay type: functional; summary of the method: as §2
Pseudomonas aeruginosa [17] = experiment: Antibacterial activity against Pseudomonas aeruginosa NCTC13437 measured after overnight incubation by microbroth dilution method; assay type: functional; summary of the method: as §1
Enterococcus faecalis [18] = experiment: Antibacterial activity against vancomycin sensitive Enterococcus faecalis NCTC775 measured after overnight incubation by microbroth dilution method; assay type: functional; summary of the method: as §2
Acinetobacter baumannii [19] = experiment: Antibacterial activity against Acinetobacter baumannii ATCC 17978 measured after overnight incubation in presence of polymyxin B nonapeptide by microbroth dilution method; assay type: functional
HEK293 = experiment: Cytotoxicity again human HEK293 cells measured after 24 hrs by XTT assay; assay type: cell-based; settings: HEK293, 24 h
Summary of the method: (§3)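 Cells were grown in EMEM with glutamine, 10% FBS and non-essential amino acids at 37 °C, 10% CO2. Seeding was 1 x 10^5 cells/mL (HEK293) or 4 x 10^4 cells/mL (HeLa), then 24 h adherence. Doubling compound dilutions were applied for 24 h. XTT/PMS was added for 4 h in the dark, with absorbance read at 450 nm. Untreated cells were the 100% control and water-treated cells the 0% control; IC50 was fitted.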

Enterococcus faecium = experiment: Antibacterial activity against Enterococcus faecium NCTC12204 assessed as generation of drug resistance at 2 times MIC measured after 48 hrs by agar-based microbroth dilution method
Staphylococcus aureus [20] = experiment: Bacteriostatic activity against methicillin resistant Staphylococcus aureus NCTC13616 at 4 times MIC measured at 0 to 24 hrs by time kill assay
Enterococcus faecalis [21] = experiment: Antibacterial activity against vancomycin resistant Enterococcus faecalis NCTC12204 measured after overnight incubation by microbroth dilution method; assay type: functional; summary of the method: as §2
Pseudomonas aeruginosa [22] = experiment: Antibacterial activity against Pseudomonas aeruginosa NCTC13437 measured after overnight incubation in presence of phenylalanine arginine beta-naphthylamide by microbroth dilution method; assay type: functional; summary of the method: as §1
Klebsiella pneumoniae [23] = experiment: Antibacterial activity against Klebsiella pneumoniae NCTC13368 measured after overnight incubation in presence of phenylalanine arginine beta-naphthylamide by microbroth dilution method; assay type: functional; summary of the method: as §1
DNA gyrase = DNA gyrase (Staphylococcus aureus, UniProt P0A0K8+P20831, S84L); experiment: Inhibition of Staphylococcus aureus DNA gyrase S84L mutant; assay type: protein-complex assay
Acinetobacter baumannii [24] = experiment: Antibacterial activity against Acinetobacter baumannii AYE measured after overnight incubation in presence of phenylalanine arginine beta-naphthylamide by microbroth dilution method; assay type: functional; summary of the method: as §1
Escherichia coli [25] = experiment: Antibacterial activity against Escherichia coli NCTC12923 measured after overnight incubation in presence of phenylalanine arginine beta-naphthylamide by microbroth dilution method; assay type: functional; summary of the method: as §1
Acinetobacter baumannii [26] = experiment: Antibacterial activity against Acinetobacter baumannii ATCC 17978 measured after overnight incubation in presence of phenylalanine arginine beta-naphthylamide by microbroth dilution method; assay type: functional; summary of the method: as §1
Staphylococcus aureus [27] = experiment: Antibacterial activity against Staphylococcus aureus NCTC13616 assessed as generation of drug resistance at 2 times MIC measured after 48 hrs by agar-based microbroth dilution method; assay type: functional
Summary of the method: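 Agar method: exponentially growing bacteria, in known numbers, plated on agar with doubling compound concentrations at and above the MIC; incubated 48 hours. Colonies growing above the MIC were picked and re-tested by microbroth MIC for raised resistance. Resistance frequency reported at 2xMIC.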

HeLa = experiment: Cytotoxicity again human HeLa cells measured after 24 hrs by XTT assay; assay type: cell-based; summary of the method: as §3
Klebsiella pneumoniae [28] = experiment: Antibacterial activity against Klebsiella pneumoniae M6 measured after overnight incubation in presence of phenylalanine arginine beta-naphthylamide by microbroth dilution method; assay type: functional; summary of the method: as §1
Pseudomonas aeruginosa [29] = experiment: Antibacterial activity against Pseudomonas aeruginosa PAO1 measured after overnight incubation in presence of phenylalanine arginine beta-naphthylamide by microbroth dilution method; assay type: functional; summary of the method: as §1
[30] = Inhibition of Staphylococcus aureus DNA gyrase subunit A2B2 using relaxed pBR322 DNA as substrate measured after 30 mins in presence of ATP by ethidium bromide-based gel electrophoresis
Summary of the method: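 Supercoiling assay with S. aureus wild-type or S84L gyrase and relaxed pBR322, with or without varying compound, at 37 °C for 30 min. The reaction was stopped with STEB and extracted with chloroform:isoamyl alcohol (24:1). The aqueous phase was run on a 1% agarose gel and the supercoiled band quantified. IC50 came from at least three independent replicates.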

Enterococcus faecalis [31] = experiment: Bacteriostatic activity against vancomycin resistant Enterococcus feacalis NCTC12204 at 4 times MIC measured at 0 to 24 hrs by time kill assay
Topoisomerase IV = Topoisomerase IV (Staphylococcus aureus, UniProt P0C1S7+P0C1U9); experiment: Inhibition of Staphylococcus aureus topoisomerase-4 expressed in Escherichia coli assessed as relaxation of pBR322 substrate measured after 30 mins by agarose gel electrophoresis
Staphylococcus aureus [32] = experiment: Antibacterial activity against methicillin-resistant Staphylococcus aureus EMRSA15 measured after overnight incubation by microbroth dilution method; assay type: functional; summary of the method: as §2
Staphylococcus aureus [33] = experiment: Antibacterial activity against methicillin-sensitive Staphylococcus aureus ATCC 9144 measured after overnight incubation by microbroth dilution method; assay type: functional; summary of the method: as §2
Staphylococcus aureus [34] = experiment: Antibacterial activity against methicillin-resistant Staphylococcus aureus MRSA252 measured after overnight incubation by microbroth dilution method; assay type: functional; summary of the method: as §2

Compound	MIC (Escherichia coli [1])	MIC (Staphylococcus aureus [2])	MIC (Acinetobacter baumannii [3])	MIC (Klebsiella pneumoniae [4])	MIC (Acinetobacter baumannii [5])	MIC (Staphylococcus aureus [6])	MIC (Enterococcus faecalis [7])	MIC (Klebsiella pneumoniae [8])	MIC (Pseudomonas aeruginosa [10])	MIC (Klebsiella pneumoniae [11])	MIC (Pseudomonas aeruginosa [12])	MIC (Klebsiella pneumoniae [13])	MIC (Acinetobacter baumannii [14])	MIC (Pseudomonas aeruginosa [15])	MIC (Staphylococcus aureus [16])	MIC (Pseudomonas aeruginosa [17])	MIC (Enterococcus faecalis [18])	MIC (Acinetobacter baumannii [19])	MIC (Enterococcus faecalis [21])	MIC (Staphylococcus aureus [32])	further results
Cc1c(CNCc2ccccc2)cc(-c2ccc(Cl)cc2)n1-c1ccc(Cl)cc1	> 128 µg/mL	8 µg/mL (≈ 19 µM)	> 128 µg/mL	32 µg/mL	16 µg/mL	8 µg/mL (≈ 19 µM)	4 µg/mL (≈ 9.49 µM)	> 128 µg/mL	> 128 µg/mL	> 128 µg/mL	> 128 µg/mL	> 128 µg/mL	> 128 µg/mL	> 128 µg/mL	4 µg/mL (≈ 9.49 µM)	> 128 µg/mL	4 µg/mL (≈ 9.49 µM)	16 µg/mL			MIC (Escherichia coli [9]): > 128 µg/mL
Cc1c(CNC2CCCCCC2)cc(-c2ccc(Cl)cc2)n1-c1ccc(C(C)C)cc1	> 128 µg/mL	4 µg/mL (≈ 9.19 µM)	32 µg/mL (≈ 73.6 µM)	> 128 µg/mL	4 µg/mL	4 µg/mL (≈ 9.19 µM)	2 µg/mL (≈ 4.6 µM)	> 128 µg/mL	16 µg/mL	> 128 µg/mL	16 µg/mL	> 128 µg/mL	> 128 µg/mL	> 128 µg/mL	4 µg/mL (≈ 9.19 µM)	> 128 µg/mL	2 µg/mL (≈ 4.6 µM)	2 µg/mL	2 µg/mL (≈ 4.6 µM)		IC50 (HEK293): 1.95 to 2.83 µg/mL (≈ 4.48 to 6.5 µM); Activity (Enterococcus faecium): <9.4e-08; Activity (Staphylococcus aureus [20]): Active; MIC (Pseudomonas aeruginosa [22]): > 128 µg/mL; MIC (Klebsiella pneumoniae [23]): > 128 µg/mL; IC50 (DNA gyrase): 43.7 µM; MIC (Acinetobacter baumannii [24]): 4 µg/mL; MIC (Escherichia coli [9]): 2 µg/mL; MIC (Escherichia coli [25]): 8 µg/mL; MIC (Acinetobacter baumannii [26]): 4 µg/mL; Activity (Staphylococcus aureus [27]): <7.6e-08; IC50 (HeLa): 1.95 to 2.83 µg/mL (≈ 4.48 to 6.5 µM); MIC (Klebsiella pneumoniae [28]): > 128 µg/mL; MIC (Pseudomonas aeruginosa [29]): 128 µg/mL; IC50 [30]: 15.49 µg/mL; Activity (Enterococcus faecalis [31]): Active
Cc1c(CNC2CCCCC2)cc(-c2ccc(Cl)cc2)n1-c1ccc(Cl)cc1	> 128 µg/mL	4 µg/mL (≈ 9.68 µM)	64 µg/mL (≈ 155 µM)	64 µg/mL	8 µg/mL	4 µg/mL (≈ 9.68 µM)	4 µg/mL (≈ 9.68 µM)	> 128 µg/mL	> 128 µg/mL	> 128 µg/mL	32 µg/mL	> 128 µg/mL	128 µg/mL (≈ 310 µM)	> 128 µg/mL	4 µg/mL (≈ 9.68 µM)	> 128 µg/mL	4 µg/mL (≈ 9.68 µM)	4 µg/mL	2 µg/mL (≈ 4.84 µM)		
C[C@H]1COc2c(N3CCN(C)CC3)c(F)cc3c(=O)c(C(=O)O)cn1c23.C[C@H]1COc2c(N3CCN(C)CC3)c(F)cc3c(=O)c(C(=O)O)cn1c23.O [LEVOFLOXACIN]	< 0.12 µg/mL	8 µg/mL	0.12 µg/mL			0.12 µg/mL	1 µg/mL	0.12 µg/mL							8 µg/mL		1 µg/mL		0.5 µg/mL		Activity (Enterococcus faecium): 7.08e-06; IC50 (Topoisomerase IV): 9.85 µM; Activity (Staphylococcus aureus [27]): 1.87e-05; IC50 [30]: 8.71 µg/mL
Cc1cc(CNCc2ccc(Cl)cc2)c(C)n1-c1ccc(Cl)cc1							16 µg/mL (≈ 44.5 µM)										32 µg/mL (≈ 89.1 µM)		8 µg/mL (≈ 22.3 µM)	32 µg/mL (≈ 89.1 µM)	MIC (Staphylococcus aureus [33]): 32 µg/mL (≈ 89.1 µM); MIC (Staphylococcus aureus [34]): 32 µg/mL (≈ 89.1 µM)
Cc1cc(CNCCc2ccccc2)c(C)n1-c1ccc(Cl)cc1							16 µg/mL (≈ 47.2 µM)										32 µg/mL (≈ 94.4 µM)		8 µg/mL (≈ 23.6 µM)	32 µg/mL (≈ 94.4 µM)	MIC (Staphylococcus aureus [33]): 32 µg/mL (≈ 94.4 µM); MIC (Staphylococcus aureus [34]): 32 µg/mL (≈ 94.4 µM)
Cc1cccc(-n2c(C)cc(CN3CCN(C4C5CC6CC(C5)CC4C6)CC3)c2C)c1 (centres undefined)							64 µg/mL (≈ 153 µM)										64 µg/mL (≈ 153 µM)		64 µg/mL (≈ 153 µM)	64 µg/mL (≈ 153 µM)	MIC (Staphylococcus aureus [33]): 64 µg/mL (≈ 153 µM); MIC (Staphylococcus aureus [34]): 64 µg/mL (≈ 153 µM)
